Experiments:
Membrane-bound CD73 = target: T1, Membrane-bound CD73 (Homo sapiens, UniProt P21589); experiment: Membrane-bound CD73 inhibition; assay type: biochemical
T1 sequence (P21589 27-574): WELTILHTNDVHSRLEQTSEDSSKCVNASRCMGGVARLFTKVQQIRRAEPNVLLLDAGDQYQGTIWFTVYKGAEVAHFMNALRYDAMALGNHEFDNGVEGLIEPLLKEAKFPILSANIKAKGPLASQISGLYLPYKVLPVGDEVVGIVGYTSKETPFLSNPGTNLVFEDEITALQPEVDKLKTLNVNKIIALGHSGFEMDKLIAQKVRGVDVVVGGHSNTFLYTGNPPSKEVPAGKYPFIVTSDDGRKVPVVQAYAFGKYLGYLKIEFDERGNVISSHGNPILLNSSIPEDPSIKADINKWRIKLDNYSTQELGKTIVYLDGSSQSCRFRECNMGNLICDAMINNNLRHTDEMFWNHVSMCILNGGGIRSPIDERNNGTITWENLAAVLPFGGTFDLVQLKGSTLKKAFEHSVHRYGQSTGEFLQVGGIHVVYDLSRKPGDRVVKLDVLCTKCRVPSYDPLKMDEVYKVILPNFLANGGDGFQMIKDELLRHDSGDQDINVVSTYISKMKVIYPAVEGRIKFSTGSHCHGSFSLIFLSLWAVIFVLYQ

NTPDase2 = target: T2, NTPDase2 (Homo sapiens, UniProt Q9Y5L3); experiment: Malachite green assay, NTPDase2 in COS-7 cell membranes; assay type: biochemical
T2 sequence (Q9Y5L3 1-495): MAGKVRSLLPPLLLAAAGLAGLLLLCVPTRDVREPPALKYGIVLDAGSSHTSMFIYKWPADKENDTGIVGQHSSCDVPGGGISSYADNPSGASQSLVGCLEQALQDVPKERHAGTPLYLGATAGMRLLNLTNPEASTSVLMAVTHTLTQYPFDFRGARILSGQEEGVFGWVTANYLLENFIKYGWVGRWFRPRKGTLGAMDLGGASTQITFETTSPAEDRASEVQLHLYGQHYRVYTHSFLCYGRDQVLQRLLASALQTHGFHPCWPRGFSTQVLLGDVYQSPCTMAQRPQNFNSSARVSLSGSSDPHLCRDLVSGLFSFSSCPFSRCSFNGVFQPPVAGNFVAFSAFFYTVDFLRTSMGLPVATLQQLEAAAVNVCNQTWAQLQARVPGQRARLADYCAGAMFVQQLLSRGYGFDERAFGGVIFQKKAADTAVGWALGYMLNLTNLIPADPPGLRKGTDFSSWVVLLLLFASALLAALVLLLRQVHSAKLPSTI
Outline: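 Human NTPDase2, -3 or -8 was expressed in COS-7 membranes (ca. 100 ng protein, adjusted for 10–20% substrate conversion). Enzyme was preincubated 5 min at 37°C with test compound (50 µM single point, or 0.1–300 µM for curves). It was then incubated 15 min at 37°C with 100 µM ATP in HEPES/CaCl2/MgCl2, pH 7.4, ≤2% DMSO. Malachite green absorbance at 600 nm was corrected by a denatured-enzyme blank; n=3.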

[1] = read-out: % inhibition at 50 µM

With `Cc1cc(Nc2ncc(Cl)c(Nc3ccccc3S(=O)(=O)C(C)C)n2)c(OC(C)C)cc1C1CCNCC1` [ceritinib, Ceritinib] the IC50 (Membrane-bound CD73) was greater than 50 µM, the inhibition at 50 µM (Membrane-bound CD73; [1]) was 30% and the IC50 (NTPDase2) was greater than 50 µM. For the same compound, the inhibition at 50 µM (NTPDase2; [1]) was -8%.

From PMC9394215 (Journal for Immunotherapy of Cancer, 2022)
